The assay deals with NCI-H23. The assay is described as follows: Transfection efficiency in NCI-H23 lung cancer cell line was determined. Format: functional, cell-based. The conditions noted are these: Homo sapiens. In outline:
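Cationic lipid/cholesterol 1:1 liposomes hydrated in PBS and bath-sonicated (twice 15 min, 65–68 °C; DOTAP/Chol at 37 °C). Lipoplexes with pGL3 (SV40-luciferase) at 2:1 charge ratio, 30 min at 22 °C in Optimem. NCI-H23 cells in RPMI 1640/10% FBS, 20 000 cells/well seeded 24 h before. Exposed 1 h, then medium added for 24 h. Lysate luciferase measured by luminometer, protein by BCA. Triplicate or quadruplicate, mean ± 1 SD.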
As for `CCCCCCCCCCCCCCCC(=O)Oc1ccc(CC[n+]2c(C)cc(C)cc2C)cc1OC(=O)CCCCCCCCCCCCCCC`, the Activity result is on record as “A”. With `CCCCCCCCCCCC(=O)Oc1ccc(CC[n+]2c(C)cc(C)cc2C)cc1OC(=O)CCCCCCCCCCC` the entry was “A”; with `CCCCCCCCCCCCCCCCCC(=O)OCC(COC(=O)CCCCCCCCCCCCCCCCC)[n+]1c(C)cc(C)cc1C`, “A”; with `CCCCCCCCCCCCCCCCCC(=O)Oc1ccc(CC[n+]2c(C)cc(C)cc2C)cc1OC(=O)CCCCCCCCCCCCCCCCC`, “A”. Then `CCCCCCCCCCCCCC(=O)OCC(COC(=O)CCCCCCCCCCCCC)[n+]1c(C)cc(C)cc1C`, with “A”; and `CCCCCCCC(=O)Oc1ccc(CC[n+]2c(C)cc(C)cc2C)cc1OC(=O)CCCCCCC`, with “A”. As to `CCCCCCCCCCCCCCCC(=O)OCC(COC(=O)CCCCCCCCCCCCCCC)[n+]1c(C)cc(C)cc1C`, the Activity entry is given as “A”.

Turning to `CCCCCCCCCC(=O)Oc1ccc(CC[n+]2c(C)cc(C)cc2C)cc1OC(=O)CCCCCCCCC`, the Activity result is “A”. With `CCCCCCCCCCCCCC(=O)Oc1ccc(CC[n+]2c(C)cc(C)cc2C)cc1OC(=O)CCCCCCCCCCCCC` the entry was “A”. With `CCCCCCCCCCCC(=O)OCC(COC(=O)CCCCCCCCCCC)[n+]1c(C)cc(C)cc1C` the entry was “A”.

Source of the values: ChEMBL document CHEMBL1148285, “Pyridinium cationic lipids in gene delivery: a structure-activity correlation study” (J Med Chem, 2004).
